Test results published in ChEMBL document CHEMBL5329156, “Discovery and development of novel substituted monohydrazides as potent antifungal agents” (RSC Med Chem, 2023).
In brackets after ≈: the same amount, converted by molar mass.

How the values were obtained:
Type in all cases: functional
[Candida] auris [1] = Antifungal activity against Candida auris AR Bank # 0390 assessed as fungal growth inhibition by double dilution method; conditions: Candidozyma auris
In short: (§1)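 Broth microdilution after CLSI M27-A3/M38-A2 with minor changes. Single colony grown overnight in YPD at 35 °C, 200 rpm. Compound final range 0.06-31.3 µg/mL; incubated 48 h at 35 °C.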

Candida albicans [2] = test: Antifungal activity against itraconazole/fluconazole susceptible Candida albicans ATCC MYA-2876 assessed as fungal growth inhibition by double dilution method
In short: (§2)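 Broth microdilution after CLSI M27-A3/M38-A2 with minor modifications. A single colony was grown overnight in YPD at 35 °C with shaking at 200 rpm. Cells were mixed 1:1 with compound (final 0.06-31.3 µg/mL, from DMSO stocks) and incubated 48 h at 35 °C.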

Aspergillus fumigatus [3] = test: Antifungal activity against Aspergillus fumigatus NRRL 163 assessed as fungal growth inhibition by double dilution method
Aspergillus fumigatus [4] = test: Antifungal activity against Aspergillus fumigatus NRRL 6113 assessed as fungal growth inhibition by double dilution method
Candida albicans [5] = test: Antifungal activity against itraconazole/fluconazole resistant Candida albicans ATCC 90819 assessed as fungal growth inhibition by double dilution method; in short: as §2
Aspergillus terreus = test: Antifungal activity against Aspergillus terreus ATCC MYA-3633 assessed as fungal growth inhibition by double dilution method
Aspergillus fumigatus [6] = test: Antifungal activity against Aspergillus fumigatus NRRL 5109 assessed as fungal growth inhibition by double dilution method
Aspergillus flavus = test: Antifungal activity against Aspergillus flavus ATCC MYA-3631 assessed as fungal growth inhibition by double dilution method
Aspergillus nidulans = test: Antifungal activity against Aspergillus nidulans ATCC 38163 assessed as fungal growth inhibition by double dilution method
Candida albicans [7] = test: Antifungal activity against itraconazole/fluconazole susceptible Candida albicans ATCC MYA-2310 assessed as fungal growth inhibition by double dilution method; in short: as §2
[Candida] auris [8] = Antifungal activity against Candida auris AR Bank # 0384 assessed as fungal growth inhibition by double dilution method; conditions: Candidozyma auris; in short: as §1
Candida albicans [9] = test: Antifungal activity against Candida albicans ATCC 10231 assessed as fungal growth inhibition by double dilution method; in short: as §1
Candida albicans [10] = test: Antifungal activity against Candida albicans ATCC 64124 assessed as fungal growth inhibition by double dilution method; in short: as §2
Pichia kudriavzevii = test: Antifungal activity against Pichia kudriavzevii ATCC 6258 assessed as fungal growth inhibition by double dilution method; in short: as §1
Candida albicans [11] = test: Antifungal activity against itraconazole/fluconazole resistant Candida albicans ATCC MYA-1003 assessed as fungal growth inhibition by double dilution method; in short: as §2
Nakaseomyces glabratus [12] = test: Antifungal activity against Candida glabrata ATCC 22019 assessed as fungal growth inhibition by double dilution method; in short: as §1
Cryptococcus neoformans = test: Antifungal activity against Cryptococcus neoformans ATCC MYA-895 assessed as fungal growth inhibition by double dilution method; in short: as §1
Nakaseomyces glabratus [13] = test: Antifungal activity against Candida glabrata ATCC 2001 assessed as fungal growth inhibition by double dilution method; in short: as §1
Candida albicans [14] = test: Antifungal activity against itraconazole/fluconazole resistant Candida albicans ATCC MYA-1237 assessed as fungal growth inhibition by double dilution method; in short: as §2

SMILES | MIC ([Candida] auris [1]) [µg/mL] | MIC (Candida albicans [2]) [µg/mL] | MIC (Aspergillus fumigatus [3]) [µg/mL] | MIC (Aspergillus fumigatus [4]) [µg/mL] | MIC (Candida albicans [5]) [µg/mL] | MIC (Aspergillus terreus) [µg/mL] | MIC (Aspergillus fumigatus [6]) [µg/mL] | MIC (Aspergillus flavus) [µg/mL] | MIC (Aspergillus nidulans) [µg/mL] | MIC (Candida albicans [7]) [µg/mL] | MIC ([Candida] auris [8]) [µg/mL] | MIC (Candida albicans [9]) [µg/mL] | MIC (Candida albicans [10]) [µg/mL] | MIC (Pichia kudriavzevii) [µg/mL] | MIC (Candida albicans [11]) [µg/mL] | MIC (Nakaseomyces glabratus [12]) [µg/mL] | MIC (Cryptococcus neoformans) [µg/mL] | MIC (Nakaseomyces glabratus [13]) [µg/mL] | MIC (Candida albicans [14]) [µg/mL]
O=C(NNc1cccc(F)c1)c1ccc(Br)cn1 | 1.95 (≈ 6.29 µM) | 1.95 (≈ 6.29 µM) | > 31.3 | > 31.3 | 3.9 (≈ 12.6 µM) | 0.98 (≈ 3.16 µM) | > 31.3 | 15.6 (≈ 50.3 µM) | 1.95 (≈ 6.29 µM) | 3.9 (≈ 12.6 µM) | 1.95 (≈ 6.29 µM) | 0.49 (≈ 1.58 µM) | 0.49 (≈ 1.58 µM) | 0.24 (≈ 0.774 µM) | 0.98 (≈ 3.16 µM) | 7.8 (≈ 25.2 µM) | 0.06 (≈ 0.193 µM) | > 31.3 | 3.9 (≈ 12.6 µM)
O=C(NNc1ccc(F)cc1)c1ncc(F)cc1F | 0.98 (≈ 3.67 µM) | 1.95 (≈ 7.3 µM) | > 31.3 | > 31.3 | 1.95 (≈ 7.3 µM) | 3.9 (≈ 14.6 µM) | > 31.3 | 7.8 (≈ 29.2 µM) | 0.49 (≈ 1.83 µM) | 3.9 (≈ 14.6 µM) | 1.95 (≈ 7.3 µM) | 0.98 (≈ 3.67 µM) | 1.95 (≈ 7.3 µM) | 0.49 (≈ 1.83 µM) | 0.98 (≈ 3.67 µM) | 3.9 (≈ 14.6 µM) | 0.49 (≈ 1.83 µM) | 15.6 (≈ 58.4 µM) | 1.95 (≈ 7.3 µM)
COc1cccc(NNC(=O)c2cccc(Br)n2)c1 | 1.95 (≈ 6.05 µM) | 0.49 (≈ 1.52 µM) | > 31.3 | > 31.3 | 1.95 (≈ 6.05 µM) | 1.95 (≈ 6.05 µM) | 31.3 (≈ 97.2 µM) | > 31.3 | 3.9 (≈ 12.1 µM) | 7.8 (≈ 24.2 µM) | 0.98 (≈ 3.04 µM) | 1.95 (≈ 6.05 µM) | 3.9 (≈ 12.1 µM) | 0.24 (≈ 0.745 µM) | 3.9 (≈ 12.1 µM) | 0.98 (≈ 3.04 µM) | 0.98 (≈ 3.04 µM) | 7.8 (≈ 24.2 µM) | 0.98 (≈ 3.04 µM)
COc1ccc(NNC(=O)c2ccc(F)cn2)cc1 | 0.49 (≈ 1.88 µM) | 0.98 (≈ 3.75 µM) | > 31.3 | > 31.3 | 0.98 (≈ 3.75 µM) | 31.3 (≈ 120 µM) | > 31.3 | > 31.3 | 1.95 (≈ 7.46 µM) | 0.98 (≈ 3.75 µM) | 3.9 (≈ 14.9 µM) | 0.24 (≈ 0.919 µM) | 0.98 (≈ 3.75 µM) | 0.24 (≈ 0.919 µM) | 0.49 (≈ 1.88 µM) | 3.9 (≈ 14.9 µM) | ≤ 0.06 | 1.95 (≈ 7.46 µM) | 0.49 (≈ 1.88 µM)
COc1ccc(NNC(=O)c2ccc(F)cc2F)cc1 | 1.95 (≈ 7.01 µM) | 1.95 (≈ 7.01 µM) | > 31.3 | > 31.3 | 1.95 (≈ 7.01 µM) | 31.3 (≈ 112 µM) | > 31.3 | > 31.3 | 1.95 (≈ 7.01 µM) | 1.95 (≈ 7.01 µM) | 1.95 (≈ 7.01 µM) | 0.98 (≈ 3.52 µM) | 1.95 (≈ 7.01 µM) | 0.98 (≈ 3.52 µM) | 1.95 (≈ 7.01 µM) | 7.8 (≈ 28 µM) | 0.98 (≈ 3.52 µM) | 3.9 (≈ 14 µM) | 1.95 (≈ 7.01 µM)
O=C(NNc1cccc(F)c1)c1ncc(F)cc1F | 1.95 (≈ 7.3 µM) | 1.95 (≈ 7.3 µM) | > 31.3 | > 31.3 | 3.9 (≈ 14.6 µM) | 3.9 (≈ 14.6 µM) | > 31.3 | > 31.3 | 0.98 (≈ 3.67 µM) | 1.95 (≈ 7.3 µM) | 1.95 (≈ 7.3 µM) | 0.24 (≈ 0.898 µM) | 0.98 (≈ 3.67 µM) | 0.24 (≈ 0.898 µM) | 1.95 (≈ 7.3 µM) | 1.95 (≈ 7.3 µM) | ≤ 0.06 | 31.3 (≈ 117 µM) | 3.9 (≈ 14.6 µM)
COc1ccc(NNC(=O)c2nc(F)ccc2F)cc1 | 0.98 (≈ 3.51 µM) | 1.95 (≈ 6.98 µM) | 31.3 (≈ 112 µM) | 31.3 (≈ 112 µM) | 1.95 (≈ 6.98 µM) | 31.3 (≈ 112 µM) | 15.6 (≈ 55.9 µM) | > 31.3 | 1.95 (≈ 6.98 µM) | 1.95 (≈ 6.98 µM) | 3.9 (≈ 14 µM) | 1.95 (≈ 6.98 µM) | 1.95 (≈ 6.98 µM) | 0.98 (≈ 3.51 µM) | 0.98 (≈ 3.51 µM) | 7.8 (≈ 27.9 µM) | 0.98 (≈ 3.51 µM) | 7.8 (≈ 27.9 µM) | 0.98 (≈ 3.51 µM)
COc1cccc(NNC(=O)c2ccc(F)cn2)c1 | 0.98 (≈ 3.75 µM) | 0.49 (≈ 1.88 µM) | > 31.3 | > 31.3 | 3.9 (≈ 14.9 µM) | 3.9 (≈ 14.9 µM) | > 31.3 | > 31.3 | 1.95 (≈ 7.46 µM) | 1.95 (≈ 7.46 µM) | 1.95 (≈ 7.46 µM) | 0.24 (≈ 0.919 µM) | 0.98 (≈ 3.75 µM) | 0.24 (≈ 0.919 µM) | 0.98 (≈ 3.75 µM) | 3.9 (≈ 14.9 µM) | 0.24 (≈ 0.919 µM) | 15.6 (≈ 59.7 µM) | 1.95 (≈ 7.46 µM)
COc1ccc(NNC(=O)c2ncc(F)cc2F)cc1 | 0.98 (≈ 3.51 µM) | 1.95 (≈ 6.98 µM) | 31.3 (≈ 112 µM) | 31.3 (≈ 112 µM) | 1.95 (≈ 6.98 µM) | 31.3 (≈ 112 µM) | 31.3 (≈ 112 µM) | > 31.3 | 1.95 (≈ 6.98 µM) | 1.95 (≈ 6.98 µM) | 3.9 (≈ 14 µM) | 1.95 (≈ 6.98 µM) | 1.95 (≈ 6.98 µM) | 0.98 (≈ 3.51 µM) | 0.98 (≈ 3.51 µM) | 7.8 (≈ 27.9 µM) | 1.95 (≈ 6.98 µM) | 7.8 (≈ 27.9 µM) | 0.98 (≈ 3.51 µM)
